Experiment [1] concerns the target T1, Cholecystokinin receptor (Homo sapiens) (UniProt P32239+P32238). The experiment is described as follows: Antagonist activity at CCK receptor by inhibition of CCK8-induced muscle contraction in unstimulated GPI/LMMP. The following applies: Cavia porcellus; target entry is the homologue from another species. It is filed as functional. Put shortly: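 Male Hartley guinea pig ileum LMMP strips, 1 g tension, oxygenated Krebs bicarbonate buffer, 37 °C; 67 mM KCl sets maximal contractility. Initial noncumulative CCK-8 dose-response curve built. Test compound added without electrical stimulation; 3 min later the CCK-8 curve was rebuilt at an antagonist dose giving about a 3-fold rightward shift. Ke is the antagonist concentration halving CCK-8 activity.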

The target of another experiment is Mu-type opioid receptor (Cavia porcellus, UniProt P97266). Kind of experiment: Agonist activity at mu opioid receptor by inhibition of muscle contraction in electrically stimulated isolated guinea pig ileum. It is filed as functional, tissue-based. Put shortly: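 Longitudinal muscle–myenteric plexus strips from male Hartley guinea pig ileum, 1 g tension, oxygenated Krebs at 37 °C, 15 min equilibration. Stimulated at 0.1 Hz, 0.4 ms, supramaximal voltage. Integrity checked with PL-017 (10 nM). Compound added until maximal inhibition. Inhibition taken as contraction height 1 min before versus 3 min after dosing. IC50 from Hill-equation fit.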
Sequence of Mu-type opioid receptor (P97266 whole entry): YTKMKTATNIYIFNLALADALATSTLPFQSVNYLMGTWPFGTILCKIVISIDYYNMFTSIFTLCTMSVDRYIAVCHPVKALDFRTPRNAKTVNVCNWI

The target in experiment [2] is Delta-type opioid receptor (Mus musculus, UniProt P32300). Kind of experiment: Agonist activity at delta opioid receptor by inhibition of muscle contraction in electrically stimulated isolated mouse vas deferens. It is filed as functional, tissue-based. Put shortly: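 Male ICR mouse vasa deferentia in 20-mL baths, 0.5 g tension, oxygenated Mg-free Krebs at 37 °C; field stimulation 0.1 Hz, 2.0 ms single pulses, supramaximal voltage. Tissue integrity checked with DPDPE (10 nM). Compound added cumulatively until maximal inhibition. Inhibition taken as mean contraction height for 1 min before dosing versus height 3 min after. IC50 from Hill-equation fit by nonlinear least squares.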
Sequence of Delta-type opioid receptor (Mus musculus, UniProt P32300) (P32300 whole entry): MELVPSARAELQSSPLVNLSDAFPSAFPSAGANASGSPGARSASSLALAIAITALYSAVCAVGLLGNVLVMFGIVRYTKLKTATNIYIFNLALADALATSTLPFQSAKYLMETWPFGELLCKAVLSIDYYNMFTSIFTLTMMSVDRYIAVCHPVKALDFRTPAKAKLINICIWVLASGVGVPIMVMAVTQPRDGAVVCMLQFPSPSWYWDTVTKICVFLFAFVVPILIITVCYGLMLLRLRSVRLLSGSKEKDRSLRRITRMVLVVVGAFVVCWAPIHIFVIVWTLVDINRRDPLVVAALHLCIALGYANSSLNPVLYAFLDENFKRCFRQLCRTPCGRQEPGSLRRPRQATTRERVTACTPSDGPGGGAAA

The target of experiment [3] is T1, Cholecystokinin receptor (Homo sapiens). The experiment is described as follows: Agonist activity at CCK receptor of guinea pig ileum at 300 nM. It is filed as functional, tissue-based. The following applies: Cavia porcellus, target entry is the homologue from another species. Put shortly: (§1)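 Guinea pig ileum LMMP strips (male Hartley), 20-mL baths, 1 g tension, oxygenated Krebs bicarbonate buffer, 37 °C. Tissue first challenged with 67 mM KCl to set maximal contraction. Test compound added to the bath; agonist activity taken as contraction height as a percentage of the maximal KCl contraction (A50).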

Experiment [4] shares this target. The experiment is described as follows: Agonist activity at CCK receptor of guinea pig ileum at 1 uM. The following applies: Cavia porcellus, target entry is the homologue from another species. The format is functional, tissue-based. In short, it runs like this: as §1
Experiment [5] has as its target Delta-type opioid receptor (Homo sapiens, UniProt P41143). Kind of experiment: Inhibition of [35S]GTP-gamma-S binding to human delta opioid receptor expressed in CHO cells. The format is functional, cell-based. Put shortly:
(§2)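 CHO-expressed receptor membranes (10 µg) in 50 mM HEPES pH 7.4 with EDTA, 5 mM MgCl2, 30 µM GDP, DTT, 100 mM NaCl, PMSF, BSA and 0.1 nM [35S]GTPγS. Test drug at various concentrations, duplicate or triplicate, 90 min at 30 °C. Nonspecific binding with 10 µM GTPγS.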

Experiment [6] has as its target Mu-type opioid receptor (Rattus norvegicus) (UniProt P33535). The experiment is described as follows: Inhibition of [35S]GTP-gamma-S binding to rat mu opioid receptor expressed in CHO cells. It is filed as functional, cell-based. In short, it runs like this:
as §2

A short description of experiment [7]: Selectivity for human delta opioid receptor over rat mu opioid receptor.
For experiment [8], the target named is T1, Cholecystokinin receptor (Homo sapiens). Kind of experiment: Antagonist activity at CCK receptor by inhibition of CCK8-induced muscle contraction in unstimulated GPI/LMMP at 1 uM. The format is functional. The following applies: Cavia porcellus, filed as partial agonist, target entry is the homologue from another species.

The text below walks through data of ChEMBL document CHEMBL1138152, “Design and synthesis of novel hydrazide-linked bifunctional peptides as delta/mu opioid receptor agonists and CCK-1/CCK-2 receptor antagonists” (J Med Chem, 2006).

Structures are written as SMILES.

Sequence of Mu-type opioid receptor (Rattus norvegicus) (P33535 whole entry): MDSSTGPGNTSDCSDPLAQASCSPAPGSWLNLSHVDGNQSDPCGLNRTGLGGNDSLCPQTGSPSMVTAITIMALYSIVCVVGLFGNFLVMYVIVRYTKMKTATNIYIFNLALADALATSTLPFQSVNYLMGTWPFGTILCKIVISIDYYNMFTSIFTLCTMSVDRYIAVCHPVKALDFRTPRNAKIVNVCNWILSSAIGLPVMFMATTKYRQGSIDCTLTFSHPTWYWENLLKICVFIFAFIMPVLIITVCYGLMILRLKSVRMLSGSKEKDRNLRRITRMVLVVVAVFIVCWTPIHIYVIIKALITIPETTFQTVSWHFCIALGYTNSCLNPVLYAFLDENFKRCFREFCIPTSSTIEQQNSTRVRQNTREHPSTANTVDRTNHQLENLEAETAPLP
T1 sequence (P32238 whole entry, looked up): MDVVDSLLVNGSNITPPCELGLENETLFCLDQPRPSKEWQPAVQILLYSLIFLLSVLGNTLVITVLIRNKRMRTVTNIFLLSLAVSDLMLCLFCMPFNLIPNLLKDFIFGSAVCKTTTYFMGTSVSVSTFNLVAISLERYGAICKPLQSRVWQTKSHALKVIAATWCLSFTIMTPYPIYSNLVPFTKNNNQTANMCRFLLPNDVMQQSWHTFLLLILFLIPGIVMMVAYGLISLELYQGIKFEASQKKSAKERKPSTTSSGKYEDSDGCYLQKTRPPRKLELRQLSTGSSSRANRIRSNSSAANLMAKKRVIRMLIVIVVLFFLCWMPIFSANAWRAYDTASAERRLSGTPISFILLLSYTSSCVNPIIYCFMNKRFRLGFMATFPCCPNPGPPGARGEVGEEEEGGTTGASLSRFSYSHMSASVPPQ
T1 sequence (P32239 whole entry, looked up): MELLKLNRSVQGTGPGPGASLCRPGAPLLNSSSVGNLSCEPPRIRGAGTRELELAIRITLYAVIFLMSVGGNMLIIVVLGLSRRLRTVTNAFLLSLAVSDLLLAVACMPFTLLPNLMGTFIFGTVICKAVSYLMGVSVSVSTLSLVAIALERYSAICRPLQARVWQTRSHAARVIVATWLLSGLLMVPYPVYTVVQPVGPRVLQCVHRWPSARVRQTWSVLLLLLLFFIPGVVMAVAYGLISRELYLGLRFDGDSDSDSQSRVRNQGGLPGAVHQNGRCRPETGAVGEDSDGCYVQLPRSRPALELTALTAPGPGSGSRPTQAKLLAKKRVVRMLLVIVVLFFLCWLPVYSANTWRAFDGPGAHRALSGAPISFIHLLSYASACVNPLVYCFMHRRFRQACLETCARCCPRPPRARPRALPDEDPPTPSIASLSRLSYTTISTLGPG
Sequence of Delta-type opioid receptor (Homo sapiens, UniProt P41143) (P41143 whole entry): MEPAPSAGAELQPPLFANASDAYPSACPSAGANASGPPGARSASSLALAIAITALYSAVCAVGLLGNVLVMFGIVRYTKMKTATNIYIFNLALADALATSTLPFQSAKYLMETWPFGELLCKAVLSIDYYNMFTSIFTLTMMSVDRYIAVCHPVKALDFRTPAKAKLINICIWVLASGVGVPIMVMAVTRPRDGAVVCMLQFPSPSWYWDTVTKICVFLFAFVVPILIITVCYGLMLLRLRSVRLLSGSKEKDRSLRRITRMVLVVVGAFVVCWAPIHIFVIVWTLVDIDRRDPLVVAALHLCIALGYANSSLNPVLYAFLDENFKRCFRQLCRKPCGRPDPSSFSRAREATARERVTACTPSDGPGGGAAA

The IC50 is the concentration needed to halve the response being measured. Higher therefore signals a need for much substance. Consider `CCCC[C@@H](C(=O)N[C@@H](CC(=O)O)C(=O)N[C@@H](Cc1ccccc1)C(N)=O)N(C)C(=O)[C@H](Cc1c[nH]c2ccccc12)NC(=O)CNC(=O)[C@@H](Cc1ccccc1)NC(=O)[C@H](Cc1ccc(O)cc1)NC(=O)[C@@H](N)CC(=O)O`, for which the Ke in [1] came out at 66 nM. Further, the results for the IC50 (on Mu-type opioid receptor; in experiment [2]) were 0.22 µM and 0.029 µM, respectively. The same compound yielded an Activity in experiment [3] of 0%.
A word on the Emax: it is the greatest response seen or fitted, relative to the assay's reference. Compound `CCCC[C@H](NC(=O)[C@H](CC(=O)O)NC(=O)[C@H](Cc1ccccc1)NN[C@@H](Cc1ccccc1)C(=O)NCC(=O)N[C@H](C)C(=O)N[C@@H](Cc1ccc(O)cc1)C(=O)O)C(=O)N[C@H](Cc1cn(C(=O)OC(C)(C)C)c2ccccc12)C(=O)O` came in with an Activity in [4] of 0%. The values for the Emax in [5] and in experiment [6] were 100% and 170%, respectively. The same compound had a Ke in experiment [1] of 6.5 nM.
On to `CCCC[C@H](NC(=O)[C@H](CC(=O)O)NC(=O)[C@H](Cc1ccccc1)NN[C@@H](Cc1ccccc1)C(=O)NCC(=O)N[C@H](C)C(=O)N[C@@H](Cc1ccc(O)cc1)C(=O)O)C(=O)N[C@H](Cc1cn(C(=O)OC23CC4CC(CC(C4)C2)C3)c2ccccc12)C(=O)O`, for which, in [4], the Activity was found to be 0%. The Emax stood at 25% in experiment [5] and 103% in experiment [6]. In experiment [1], this compound showed a Ke of 44 nM. Moreover, in experiment [7], the Selectivity ratio was found to be 430.
In turn, `CCCC[C@@H](C(=O)N[C@@H](Cc1cn(C(C)=O)c2ccccc12)C(=O)O)N(C(=O)Nc1ccccc1Cl)C(=O)[C@H](CC(=O)O)NC(=O)[C@H](Cc1ccccc1)N(C)N[C@@H](Cc1ccccc1)C(=O)NCC(=O)N[C@H](C)C(=O)N[C@@H](Cc1ccc(O)cc1)C(=O)O` registered an Activity in experiment [4] of 0%. Besides, the Emax in experiment [5] came out at 81%; in experiment [6] it was 33%. In experiment [1], this compound displayed a Ke of 150 nM.
Turning to `CCCC[C@@H](C(=O)N[C@H](Cc1cn(C(=O)OC(C)(C)C)c2ccccc12)C(=O)O)N(C)C(=O)[C@H](CC(=O)O)NC(=O)[C@H](Cc1ccccc1)NN[C@@H](Cc1ccccc1)C(=O)NCC(=O)N[C@H](C)C(=O)N[C@@H](Cc1ccc(O)cc1)C(=O)O`, in experiment [4], the Activity turned out to be 5%. The values for the Emax in [5] and in experiment [6] were 120% and 130%, respectively. Further, the Ke result in [8] is “Partial agonist”.
Regarding `CCCC[C@H](NC(=O)[C@H](CC(=O)O)NC(=O)[C@H](Cc1ccccc1)NN[C@@H](Cc1ccccc1)C(=O)NCC(=O)N[C@H](C)C(=O)N[C@@H](Cc1ccc(O)cc1)C(=O)O)C(=O)N[C@@H](Cc1cn(C(=O)OC(C)(C)C)c2ccccc12)C(=O)O`, the Activity in experiment [4] worked out at 0%. Also, the Emax in experiment [5] is 54%; in experiment [6], 83%. In experiment [1], this compound returned a Ke of 14 nM.
